The subject of assay [1] is Staphylococcus aureus. Put plainly: Antimicrobial activity against hospital-acquired methicillin-resistant Staphylococcus aureus ATCC 33591 infected in human THP-1 cells assessed as change in bacterial count after 24 hrs. It is filed as functional, organism-based. The conditions noted are these: ATCC 33591, THP-1, 24 h. In a few lines: (§1)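 THP-1 macrophages infected as described previously, with a postphagocytosis inoculum of 1.5 × 10⁶ to 3.0 × 10⁶ CFU/mg cell protein. Cells were exposed 24 h to increasing extracellular antibiotic concentrations. Response is the change in log10 CFU/mg protein from the inoculum (n = 3), fitted to a Hill function. E0 and Emax were extrapolated to infinitely low and high concentrations. EC50 and static concentration (graphical interpolation) are expressed as multiples of the broth MIC at pH 5.5 or 7.4.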

Assay [2] has as its system Staphylococcus aureus. The assay can be described thus: Antimicrobial activity against Panton-valentine leucocidin-positive community-acquired methicillin-resistant Staphylococcus aureus STA 228 infected in human THP-1 cells assessed as bacterial count per mg of cell protein at low extracellular compound concentration after 24 hrs. It is filed as functional. In outline: (§2)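 THP-1 human macrophages infected with S. aureus (postphagocytosis inoculum 1.5 × 10^6 to 3.0 × 10^6 CFU/mg cell protein), then incubated 24 h with increasing extracellular antibiotic concentrations. Change in log10 CFU/mg cell protein from the postphagocytosis inoculum, n = 3. Hill function fitted on log-transformed data. Low-concentration value (E0) and high-concentration value (Emax) are extrapolated. Where a pH is given, concentrations are expressed as multiples of the broth MIC at that pH.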

The subject of assay [3] is Staphylococcus aureus. Put plainly: Antimicrobial activity against hospital-acquired vancomycin-intermediate Staphylococcus aureus NRS126 infected in human THP-1 cells assessed as bacterial count per mg of cell protein at low extracellular compound concentration after 24 hrs at pH 7.4. It is filed as functional. In outline:
as §1

Assay [4] deals with Staphylococcus aureus. The assay can be described thus: Antimicrobial activity against hospital-acquired vancomycin-intermediate Staphylococcus aureus NRS18 infected in human THP-1 cells assessed as bacterial count per mg of cell protein at high extracellular compound concentration after 24 hrs at pH 5.5. It is filed as functional. In a few lines:
(§3)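 Human THP-1 macrophage-like cells were infected with S. aureus to a postphagocytosis inoculum of 1.5 × 10^6 to 3.0 × 10^6 CFU/mg cell protein. Cells were then exposed 24 h to increasing extracellular antibiotic concentrations. Response was the log10 CFU change per mg protein from the postphagocytosis inoculum, n = 3. A Hill function was fitted on log-transformed axes. E0 and Emax were extrapolated to infinitely low and high concentrations. Cs was read by graphical interpolation. Concentrations were expressed as multiples of the broth MIC at pH 5.5 or pH 7.4.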

For assay [5], the system named is Staphylococcus aureus. Put plainly: Antimicrobial activity against hospital-acquired methicillin-resistant Staphylococcus aureus ATCC 33592 infected in human THP-1 cells assessed as change in bacterial count after 24 hrs at pH 5.5. It is filed as functional, organism-based. Particulars: ATCC 33592, THP-1, 24 h. In outline:
as §1

In assay [6] the test system is Staphylococcus aureus. The assay can be described thus: Antimicrobial activity against methicillin-susceptible Staphylococcus aureus ATCC 11632 infected in human THP-1 cells assessed as bacterial count per mg of cell protein at high extracellular compound concentration after 24 hrs at pH 5.5. The assay is classed as functional. In outline: as §3
In assay [7] the test system is Staphylococcus aureus. Put plainly: Antimicrobial activity against hospital-acquired vancomycin-intermediate Staphylococcus aureus NRS18 infected in human THP-1 cells assessed as bacterial count per mg of cell protein at high extracellular compound concentration after 24 hrs. It is filed as functional. In a few lines: as §3
The test system of assay [8] is Staphylococcus aureus. The assay can be described thus: Antimicrobial activity against Panton-valentine leucocidin-positive community-acquired methicillin-resistant Staphylococcus aureus STA 44 infected in human THP-1 cells assessed as bacterial count per mg of cell protein at high extracellular compound concentration after 24 hrs at pH 5.5. The assay is classed as functional. In outline:
as §2

The test system of assay [9] is Staphylococcus aureus. The assay can be described thus: Bacteriostatic activity against Panton-valentine leucocidin-positive community-acquired methicillin-resistant Staphylococcus aureus NRS192 infected in human THP-1 cells assessed as change in bacterial count after 24 hrs at pH 5.5. It is filed as functional. In outline:
as §1

Assay [10] relates to Staphylococcus aureus. The assay can be described thus: Bacteriostatic activity against Panton-valentine leucocidin-positive community-acquired methicillin-resistant Staphylococcus aureus isolate MEH2225605 infected in human THP-1 cells assessed as change in bacterial count after 24 hrs at pH 5.5. It is filed as functional. In outline: as §1
The test system of assay [11] is Staphylococcus aureus. Put plainly: Antimicrobial activity against Panton-valentine leucocidin-positive community-acquired methicillin-resistant Staphylococcus aureus STA 44 infected in human THP-1 cells assessed as bacterial count per mg of cell protein at low extracellular compound concentration after 24 hrs. The assay is classed as functional. In outline:
as §2

Assay [12] has as its system Staphylococcus aureus. The assay can be described thus: Antimicrobial activity against hospital-acquired vancomycin-intermediate Staphylococcus aureus NRS18 infected in human THP-1 cells assessed as change in bacterial count after 24 hrs at pH 7.4. It is filed as functional, organism-based. Particulars: NRS18, THP-1, 24 h. In a few lines: as §1
Assay [13] has as its system Staphylococcus aureus. Put plainly: Antimicrobial activity against Panton-valentine leucocidin-positive community-acquired methicillin-resistant Staphylococcus aureus isolate MEH2225605 infected in human THP-1 cells assessed as bacterial count per mg of cell protein at high extracellular compound concentration after 24 hrs. It is filed as functional. In a few lines:
as §2

Assay [14] has as its system Staphylococcus aureus. The assay can be described thus: Antimicrobial activity against methicillin-susceptible Staphylococcus aureus […] infected in human THP-1 cells assessed as bacterial count per mg of cell protein at high extracellular compound concentration after 24 hrs. It is filed as functional. In outline:
as §3

The test system of assay [15] is Staphylococcus aureus. Put plainly: Bacteriostatic activity against hospital-acquired vancomycin-intermediate Staphylococcus aureus NRS126 infected in human THP-1 cells assessed as change in bacterial count after 24 hrs at pH 7.4. The assay is classed as functional. In outline:
as §1

Assay [16] has as its system Staphylococcus aureus. Put plainly: Antimicrobial activity against Panton-valentine leucocidin-positive community-acquired methicillin-resistant Staphylococcus aureus NRS192 infected in human THP-1 cells assessed as change in bacterial count after 24 hrs at pH 7.4. The assay is classed as functional, organism-based. Particulars: NRS192, THP-1, 24 h. In outline: as §2

Assay [17] deals with Staphylococcus aureus. The assay can be described thus: Bacteriostatic activity against methicillin-resistant Staphylococcus aureus ATCC 33591 infected in human keratinocytes assessed as change in bacterial count after 24 hrs. It is filed as functional. In a few lines: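 Primary human skin keratinocytes were grown in defined keratinocyte serum-free medium, infected, then incubated 24 h with increasing extracellular drug concentrations. Response was the change in log10 CFU/mg cell protein versus the post-phagocytosis inoculum, fitted to a Hill equation with slope factor 1. Static concentration (mg/liter, total drug) was taken by graphical interpolation where CFU equalled the original inoculum.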

Assay [18] relates to Staphylococcus aureus. The assay can be described thus: Antimicrobial activity against methicillin-susceptible Staphylococcus aureus ATCC 25923 infected in human keratinocytes assessed as bacterial count per mg of cell protein at low extracellular compound concentration after 24 hrs. The assay is classed as functional. In outline:
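Primary human skin keratinocytes were grown in defined keratinocyte serum-free medium and infected with S. aureus to 1.5 × 10^6 to 3.0 × 10^6 CFU/mg cell protein. Cells were exposed 24 h to increasing extracellular concentrations. Response was the log10 CFU change from the postphagocytosis inoculum, fitted by a Hill equation with slope 1. Cs is the concentration giving CFU equal to the original inoculum, found by graphical interpolation.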

≈ marks a conversion by molar mass, not a printed value.

In the case of `Nc1nc(/C(=N/O)C(=O)N[C@@H]2C(=O)N3C(C(=O)O)=C(/C=C4\CCN([C@@H]5CCNC5)C4=O)CS[C@H]23)ns1` [CEFTOBIPROLE], the EC50 in assay [1] turned out to be 0.27 µg/mL (≈ 0.505 µM); in [5] it was 0.77 ×MIC; in assay [12], 0.28 ×MIC; in assay [16] it was 0.33 ×MIC. For the same compound, the log10cfu in assay [2] is 2.87; in assay [3], 2.6; in assay [4], 1.01; in assay [6] it was 1.04; in assay [7] it was -1.34; in assay [8] it was -1.02. Also, the log10cfu is on record as 2.82 in assay [11], -0.97 in assay [13], -1.15 in assay [14] and 2.48 in [18]. Further, the Activity was determined as 1.45 × MIC in assay [9], 1.45 × MIC in assay [10], 0.74 ×MIC in assay [15] and 1.95 mg/L in assay [17].

Source of the values: ChEMBL document CHEMBL1649438, “Activities of ceftobiprole and other cephalosporins against extracellular and intracellular (THP-1 macrophages and keratinocytes) forms of methicillin-susceptible and methicillin-resistant Staphylococcus aureus” (Antimicrob Agents Chemother, 2009).
